High-throughput results as filed in PubChem BioAssay.
Compounds with a hit are over-represented: about 3.4% of the library has one in this group of screens.
TAAR1 agonist = human TAAR1 agonism; CHO RD-HGA16 TAAR1, Fluo-8 calcium fluorescence; vehicle wells 0%, saturating PEA agonist 100%; activation, % at 3 µM; 0.99% of 360,000 active;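 active means activation above the mean activation of all test compounds in the run plus 3 SD, cut at about 38% in these data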
Target sequence (Q96RJ0 whole entry, looked up): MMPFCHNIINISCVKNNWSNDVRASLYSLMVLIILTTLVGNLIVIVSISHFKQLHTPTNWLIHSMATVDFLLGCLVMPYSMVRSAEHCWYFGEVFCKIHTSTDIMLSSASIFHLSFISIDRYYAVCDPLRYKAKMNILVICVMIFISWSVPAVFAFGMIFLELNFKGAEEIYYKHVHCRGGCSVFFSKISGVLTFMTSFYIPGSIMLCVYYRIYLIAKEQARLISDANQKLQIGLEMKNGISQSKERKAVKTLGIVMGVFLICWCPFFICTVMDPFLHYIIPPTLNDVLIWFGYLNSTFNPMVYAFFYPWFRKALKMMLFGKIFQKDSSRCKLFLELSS
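System: CHO RD-HGA16 cells carrying human TAAR1 plus Gα16; Incubation: 17-24 h seeding, 75 min 37 °C dye, 30 min RT; Measured by: Fluo-8 fluorescence, 5 s baseline then 140 s kinetic read; Control set: DMSO and PEA EC100; Replication: single well for each compound.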
TRPML3 ag = activates the human TRPML3 channel. 0.29% of 220,000 active. HEK293 TRPML3-YFP, Fluo-8 calcium fluorescence; 100% = the carbachol control signal. Q8TDD5. activation, % at 3 µM;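 active means activation above its plate's cutoff, the mean activation of the plate's test wells plus 3 SD, cut at about 12% in these data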;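 further: 0% = DMSO only wells and 100% = carbachol wells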
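Test system: HEK293 cells stably carrying human TRPML3-YFP; Doses: single dose, 3 µM final nominal compound, 0.3% DMSO final; Schedule: dye loading 1 h 37 °C then 30 min ambient, 125 s read; Technique: Fluo-8 calcium fluorescence; Benchmarks: high control carbachol 87 µM, low control DMSO.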
LANA-H2A inh = blocks KSHV LANA binding to histone H2A/H2B; Q9QR71; cell-free LANA-H2A/H2B peptide, fluorescence polarization; inhibition, % (no concentration beside the values); 0.6% of 320,000 active; AID 2629; in the data active means inhibition mostly above about 10%, no sharp cut-off; inactive means mostly below about 6.7%
zfTRPN1 agonist = agonists of zebrafish TRPN1 channel. HEK293 zebrafish TRPN1-YFP, Fluo-8 calcium fluorescence; 100% = response to 87 µM carbachol. activation, % at 3 µM. 0.18% of 220,000 active;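 active means activation above its plate's cutoff, the mean activation of test wells on that plate plus 3 SD, cut at about 19% in these data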;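 further: 0% = DMSO alone and 100% = 87 µM carbachol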
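Control set: carbachol 87 µM as high control, DMSO as low control; system: HEK293 stable line with zebrafish TRPN1-YFP; read-out: % activation versus carbachol response; detection: intracellular calcium fluorescence with Fluo-8; doses: single test compound dose, 3 µM nominal, 0.3% DMSO; schedule: dye 1 h 37 °C plus 30 min RT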
GPR7 antagonist = antagonists of human GPR7 (neuropeptides B/W receptor 1). 1.1% of 290,000 active. AID 1861. GPR7-expressing cells, fluorescence antagonist assay. inhibition, % at 4.4 µM. P48145; in the data active means inhibition above about 16%, passing the limit was not always enough;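 further: cells stimulated with the agonist NPW; 0% = agonist with vehicle and 100% = vehicle without agonist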
TAAR1 antagonist = antagonists of human TAAR1 | CHO RD-HGA16 TAAR1, Fluo-8 calcium fluorescence, antagonist | inhibition, % at 3 µM | 1.5% of 360,000 active | Q96RJ0;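 active means inhibition above a per-plate cutoff, the mean inhibition of test compounds on that plate plus 3 SD, cut at about 49% in these data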;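 further: 0% = DMSO plus EC80 beta-PEA response and 100% = DMSO alone without agonist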
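Material: RD-HGA16 CHO cells with stable hTAAR1 and Gα16; Dosing: single nominal final test compound concentration of 3 µM; Schedule: seeding 17-24 h prior, 75-min 37 °C, 30-min RT dye loading; Detection: kinetic Fluo-8 calcium fluorescence measurement; Measure: % inhibition from peak post-agonist over basal fluorescence ratio; Benchmarks: vehicle and agonist controls.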
GPR7 antag conf = confirmation of human GPR7 antagonists; AID 1952; GPR7-expressing cells, calcium fluorescence antagonist mode; shares compounds with GPR7 antagonist; inhibition, % at 4.4 µM; 52% of 2,400 active; in the data active means inhibition above about 24%;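 further: stimulated with the GPR7 agonist NPW; 0% = agonist plus vehicle and 100% = vehicle alone without agonist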
MCHR1 antagonist = MCHR1 (human) antagonism in GPR7 counter-screen; inhibition, % at 4.4 µM; MCHR1-expressing cells, fluorescence antagonist assay; AID 2148; 62% of 2,400 active; shares compounds with GPR7 antagonist; in the data active means inhibition above about 22%;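 further: 0% = vehicle with agonist and 100% = vehicle without agonist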
Numbers without * were called inactive.

What do the screens show for `N=c1c2ccccc2nc2n1CCCCC2`?
TAAR1 agonist: 0.1; TAAR1 antagonist: -2.5

Results for O=C(c1ccccc1)c1ccc(C(=O)N2CCCC(C(F)(F)F)C2)cc1 (stereo not given) ?
TAAR1 agonist: 0.3; LANA-H2A inh: 5.1; TAAR1 antagonist: -14.0

How did O=C(CCC1CCCCC1)Nc1c2c(nn1-c1ccc(F)cc1)CS(=O)(=O)C2 do in these assays?
TAAR1 agonist: 9.7; TRPML3 ag: 0.6; LANA-H2A inh: -1.1; zfTRPN1 agonist: 0.3; GPR7 antagonist: 32.2*; TAAR1 antagonist: -3.0; GPR7 antag conf: 42.7*; MCHR1 antagonist: 28.9*

How did O=C(Cc1ccc(-n2cccc2)cc1)N1CCN(c2ccccc2F)CC1 do in these assays?
TAAR1 agonist: 0.9; TRPML3 ag: -0.7; LANA-H2A inh: -5.1; zfTRPN1 agonist: -1.9; GPR7 antagonist: 27.3*; TAAR1 antagonist: 0.0; GPR7 antag conf: 5.2; MCHR1 antagonist: 8.4

What do the screens show for `O=S(=O)(c1cccs1)N1CCN(Cc2cccc(F)c2)CC1`?
TAAR1 agonist: -1.7; LANA-H2A inh: 1.6; GPR7 antagonist: 29.9*; TAAR1 antagonist: -6.7; GPR7 antag conf: 8.9; MCHR1 antagonist: 13.8

What do the screens show for `Cc1cc(C)cc(NC(=O)C2CCN(S(=O)(=O)c3ccc4c(c3)NC(=O)C(C)S4)CC2)c1` (stereo not given)?
TAAR1 agonist: 0.4; LANA-H2A inh: -0.9; GPR7 antagonist: 30.0*; TAAR1 antagonist: 27.7; GPR7 antag conf: 25.4*; MCHR1 antagonist: 45.6*

How did Cc1cc(Cl)cc(C)c1OCCNCc1ccccc1 do in these assays?
TAAR1 agonist: 15.8; LANA-H2A inh: 2.6; GPR7 antagonist: 19.8; TAAR1 antagonist: -7.6

What do the screens show for `COc1ccccc1N1CCN(C(=O)CCn2c(=O)[nH]c3ccccc3c2=O)CC1`?
TAAR1 agonist: 3.3; TRPML3 ag: 1.0; LANA-H2A inh: 2.6; zfTRPN1 agonist: -0.5; GPR7 antagonist: 4.6; TAAR1 antagonist: 6.8

What do the screens show for `CCN1C[C@@H]2[C@@H]3C(=O)N(C)C(=O)[C@@H]3[C@](C)(C1=O)N2C(=O)c1ccc(C(F)(F)F)cc1`?
TAAR1 agonist: 17.5; TAAR1 antagonist: -8.7

Results for COc1ccc(C(=O)NCC2CCN(C(=O)C(=O)c3cc4ccccc4o3)CC2)cc1 ?
TAAR1 agonist: -1.3; TAAR1 antagonist: 15.7

How did Nc1nc2c(ncn2[C@@H]2O[C@H](C(=O)N[C@@H](Cc3ccccc3)C(=O)NCc3ccc4c(c3)OCO4)[C@@H](O)[C@H]2O)c(=O)[nH]1 do in these assays?
TAAR1 agonist: 0.0; TAAR1 antagonist: -4.7

What do the screens show for `Clc1ccc2c(c1)C(N1CCNCC1)Cc1ccccc1S2` (stereo not given)?
TRPML3 ag: 2.2; LANA-H2A inh: 3.6; zfTRPN1 agonist: 15.7; GPR7 antagonist: 28.4*; GPR7 antag conf: 53.4*; MCHR1 antagonist: 64.5*

Results for CC1(C)CC(C(CC(=O)N2CCCC2)Cc2ccccc2)CCO1 (stereo not given) ?
TAAR1 agonist: 6.0; TRPML3 ag: -0.8; LANA-H2A inh: -18.7; zfTRPN1 agonist: -0.1; GPR7 antagonist: 23.0*; TAAR1 antagonist: -10.5; GPR7 antag conf: 9.0; MCHR1 antagonist: 14.0

Results for Cc1cc(Cl)cc(C)c1OCCOCCNCc1ccccc1 ?
TAAR1 agonist: 15.4; LANA-H2A inh: -3.3; GPR7 antagonist: 27.4*; TAAR1 antagonist: -0.9; GPR7 antag conf: 35.2*; MCHR1 antagonist: 28.0*
